This note sets out measurements from ChEMBL document CHEMBL3865815, “Synthesis, anti-cancer evaluation of benzenesulfonamide derivatives as potent tubulin-targeting agents” (Eur J Med Chem, 2016).

In brackets after ≈: the same amount, converted by molar mass. Activity calls are given as the source filed them. The rule behind the calls is not given here.

Data set [1] can be described thus: Antiproliferative activity against human SKOV3 cells after 72 hrs by MTT assay. The data set is classed as functional, cell-based. The settings on record: SK-OV-3, 72 h. The gist of the method: (§1)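 Cells grown in RPMI 1640 with heat-inactivated 10% FBS, 1 mmol/L sodium pyruvate and 2 mmol/L L-glutamine at 37 °C, 5% CO2. Seeded at 3.5×10^4 cells/mL and left 24 h, then exposed to compound for 72 h; DMSO control at 0.5% final. Surviving cells measured by MTT, OD 492/620 nm. IC50 taken from triplicate experiments.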
A general note: Tetrazolium assays rely on reduction of a dye to a coloured formazan, in cell work by metabolically active cells.

Data set [2] in a line: Antiproliferative activity against human PC3 cells after 72 hrs by MTT assay. The settings on record: PC-3, 72 h. It is filed as functional, cell-based. In outline:
as §1

A short description of data set [3]: Antiproliferative activity against human HepG2 cells after 72 hrs by MTT assay. It is filed as functional, cell-based. The settings on record: HepG2, 72 h. The gist of the method:
as §1

Data set [4] can be described thus: Antiproliferative activity against human HCT116 cells after 72 hrs by MTT assay. The settings on record: HCT-116, 72 h. It is filed as functional, cell-based. In outline:
as §1

The nature of data set [5]: Antiproliferative activity against human KB cells after 72 hrs by MTT assay. The data set is classed as functional, cell-based. The gist of the method: as §1
The nature of data set [6]: Antiproliferative activity against human MCF7 cells after 72 hrs by MTT assay. To be noted: MCF7, 72 h. The data set is classed as functional, cell-based. In outline:
as §1

Data set [7] is described as follows: Antiproliferative activity against human K562 cells after 72 hrs by MTT assay. The data set is classed as functional, cell-based. The settings on record: K562, 72 h. The gist of the method:
as §1

Data set [8] in a line: Antiproliferative activity against human K562/A02 cells after 72 hrs by MTT assay. The data set is classed as functional, cell-based. The settings on record: K562/A02, 72 h. In outline: as §1
A short description of data set [9]: Antiproliferative activity against human KB/VCR cells after 72 hrs by MTT assay. It is filed as functional, cell-based. In outline:
as §1

A short description of data set [10]: Antiproliferative activity against human MCF7/ADR cells after 72 hrs by MTT assay. The data set is classed as functional, cell-based. To be noted: NCI/ADR-RES. The gist of the method: as §1
For data set [11], the species on record is Bos taurus. In words: Inhibition of bovine tubulin assessed as induction of microtubule depolymerization at 1 uM preincubated with compound followed by GTP addition by spectrophotometric analysis. The gist of the method:
(§2)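 Bovine brain tubulin rich in microtubule-associated protein, 2 mg/mL, in 80 mM PIPES pH 6.9, 2 mM MgCl2, 0.5 mM EGTA and 5% glycerol, incubated with test agent or DMSO in cuvettes. Polymerization started with 1 mM GTP at 37 °C and followed by absorbance at 340 nm.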

Data set [12] relates to A549. In words: Inhibition of alpha tubulin polymerization in human A549 cells at 200 nM by Hoechst 33258 staining based fluorescent microscopic analysis. It is filed as cell-based. In outline: (§3)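 A549 cells treated 24 h with agent (200 nM or 50 nM) or DMSO control. α-Tubulin stained with primary antibody and DyLight488 secondary antibody, nuclei with Hoechst 33258. Imaged by fluorescence microscopy.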

Data set [13] is filed under the species Bos taurus. Put plainly: Inhibition of bovine tubulin assessed as induction of microtubule depolymerization at 3 uM preincubated with compound followed by GTP addition by spectrophotometric analysis. In outline: as §2
Data set [14] deals with SW480. In words: Induction of apoptosis in human SW480 cells assessed as early apoptotic cells at 50 nM after 24 hrs by propidium iodide-staining based FACS analysis (reference value: 3.41 %). It is filed as functional. The gist of the method: (§4)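 SW480 cells grown in 60 mm dishes to 70–80% confluence and treated 24 h, with DMSO as vehicle. All cells harvested, fixed in 70% alcohol and washed twice in cold PBS. Stained 30 min at 37 °C in 5 µg/ml propidium iodide, 100 µg/ml RNase and 0.2% Triton X-100, then analysed by flow cytometry.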
On the technique in general: In flow cytometry, cells or beads pass a laser one at a time.

A short description of data set [15]: Solubility of compound in pure water at 25 degC. It is filed as physicochemical. The gist of the method:
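Measured in pure water at 25 °C.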

For data set [16], the system named is SW480. In words: Induction of apoptosis in human SW480 cells assessed as accumulation of cells at M2 quadrant at 50 nM after 24 hrs by propidium iodide-staining based FACS analysis (reference value: 96.68 %). The data set is classed as functional. In outline:
as §4

Data set [17] is filed under the species Bos taurus. In words: Induction of bovine tubulin polymerization at 10 uM preincubated followed by GTP addition by spectrophotometric analysis. The gist of the method: as §2
Data set [18] deals with A549. In words: Inhibition of alpha tubulin polymerization in human A549 cells at 50 nM by Hoechst 33258 staining based fluorescent microscopic analysis. The data set is classed as cell-based. The gist of the method:
as §3

For `Cc1ccc2c(c1)OCCCN2S(=O)(=O)c1ccc(-c2cnc(C3CC3)o2)cc1`, the IC50 (in general, the concentration that inhibits the measured activity by half) in data set [1] turned out to be 179 nM; in data set [2] it was 241 nM; in data set [3], 795 nM; in data set [4], 766 nM.

As to `O=S(=O)(c1ccc(-c2cnc(C3CC3)o2)cc1)N1CCC[S+]([O-])c2ccccc21` (centres undefined), the IC50 in data set [1], in data set [2], in data set [3] and in data set [4] was more than 1000 nM in each case.

As for `COc1ccc2c(c1)OCCCN2S(=O)(=O)c1ccc(-c2cnc(C3CC3)o2)cc1`, the IC50 in data set [1] came out at 185 nM; in [2], 271 nM; in [3], 229 nM; in data set [4], 223 nM.

Consider `O=S1(=O)CCCN(S(=O)(=O)c2ccc(-c3cnc(C4CC4)o3)cc2)c2ccccc21`, for which the IC50 in data set [1] is 1620 nM; in data set [2] it was 5880 nM; in data set [3], 2170 nM; in [4], 263 nM.

As to `CN1CCN(S(=O)(=O)c2ccc(-c3cnc(C4CC4)o3)cc2)c2ccccc2C1`, the IC50 in data set [1] came to 199 nM; in data set [2], 347 nM; in data set [3], 525 nM; in data set [4], 256 nM.

For `Nc1ccc2c(c1)OCCCN2S(=O)(=O)c1ccc(-c2cnc(C3CC3)o2)cc1`, the IC50 in data set [1] amounted to 56 nM; in data set [2] it was 33 nM; in [3], 100 nM; in data set [4] it was 87 nM.

For the molecule `O=S(=O)(c1ccc(-c2cnc(C3CC3)o2)cc1)N1CCCCc2ccccc21`, the IC50 worked out at 38 nM in [1], 39 nM in data set [2], 73 nM in data set [3] and 72 nM in data set [4].

Consider `COc1cccc2c1C(=O)c1c(O)c3c(c(O)c1C2=O)C[C@@](O)(C(=O)CO)C[C@@H]3O[C@H]1C[C@H](N)[C@H](O)[C@H](C)O1` [DOXORUBICIN], for which the IC50 was 141 nM in data set [5]; 140 nM in data set [6]; 6 nM in data set [7]; 5960 nM in data set [8]; 1290 nM in data set [9]; 2940 nM in data set [10].

With `O=S(=O)(c1ccc(-c2cnc(C3CC3)o2)cc1)N1CCCOc2cc(F)ccc21`, the IC50 came out at 15 nM in [5]; 28 nM in data set [1]; 6 nM in data set [6]; 14 nM in [7]; 42 nM in [2]; 65 nM in data set [3]. The IC50 was found to be 46 nM in data set [8], 30 nM in data set [4], 12 nM in data set [9] and 12 nM in data set [10]. For the same molecule, the inhibition result in the data set filed under Bos taurus [11] and in the data set with A549 [12] was “Active” throughout.

Regarding `COC(=O)Nc1nc2cc(C(=O)c3cccs3)ccc2[nH]1`, the inhibition entry in the data set listed under Bos taurus [13] was “Active”.

On to `COc1ccc2c(c1)N(S(=O)(=O)c1ccc(-c3cnc(C4CC4)o3)cc1)CCCO2`, for which the IC50 in data set [1] was found to be 53 nM; in data set [2], 14 nM; in data set [3], 49 nM; in data set [4], 47 nM.

As to `O=S(=O)(c1ccc(-c2cnc(C3CC3)o2)cc1)N1CCOCc2ccccc21`, the IC50 in data set [1] was 175 nM; in data set [2], 137 nM; in data set [3] it was 242 nM; in data set [4], 187 nM.

For `Cc1ccc2c(c1)N(S(=O)(=O)c1ccc(-c3cnc(C4CC4)o3)cc1)CCCO2`, the IC50 in [1] was 34 nM; in data set [2], 41 nM; in [3], 31 nM; in [4], 29 nM.

With `O=S(=O)(c1ccc(-c2cnc(C3CC3)o2)cc1)N1CCCSc2ccccc21`, the IC50 in data set [1] was 49 nM; in data set [2] it was 34 nM; in data set [3], 27 nM; in data set [4], 88 nM.

Consider `O=S(=O)(c1ccc(-c2cnc(C3CC3)o2)cc1)N1CCCOc2ccc(F)cc21`, for which the IC50 in data set [5] came to 7 nM; in [1] it was 15 nM; in data set [6], 21 nM; in data set [7] it was 8 nM; in data set [2] it was 18 nM; in [3] it was 36 nM. Further, the IC50 in data set [8] is 13 nM; in data set [4], 24 nM; in data set [9] it was 7 nM; in data set [10], 20 nM. Moreover, the inhibition entry in the data set filed under Bos taurus [11] and with A549 [12] was “Active” each time. The figures for the Activity in the data set with SW480 [14] and with SW480 [16] were 7.74% and 92.28%, respectively. Further, the solubility – broadly, the dissolved amount per volume that the medium holds – in data set [15] is 10 µg/mL (≈ 24.1 µM).

Take `O=[N+]([O-])c1ccc2c(c1)OCCCN2S(=O)(=O)c1ccc(-c2cnc(C3CC3)o2)cc1`: the IC50 in data set [1] turned out to be 120 nM; in [2] it was 72 nM; in [3], 71 nM; in data set [4] it was 145 nM.

Consider `O=S(=O)(c1ccc(-c2cnc(C3CC3)o2)cc1)N1CCCc2ccccc21`, for which the IC50 is 47 nM in data set [1], 38 nM in [2], 29 nM in data set [3] and 49 nM in [4].

For `CC(=O)O[C@H]1C(=O)[C@@]2(C)[C@H]([C@H](OC(=O)c3ccccc3)[C@]3(O)C[C@H](OC(=O)[C@H](O)[C@@H](NC(=O)c4ccccc4)c4ccccc4)C(C)=C1C3(C)C)[C@]1(OC(C)=O)CO[C@@H]1C[C@@H]2O`, the outcome in the data set filed under Bos taurus [17] was Active.

For the molecule `O=S(=O)(c1ccc(-c2cnc(C3CC3)o2)cc1)N1CCOc2ccccc21`, the IC50 in data set [1] came out at 47 nM; in data set [2], 77 nM; in data set [3], 58 nM; in data set [4] it was 71 nM.

`O=[N+]([O-])c1ccc2c(c1)N(S(=O)(=O)c1ccc(-c3cnc(C4CC4)o3)cc1)CCCO2`: the IC50 in data set [1] turned out to be 53 nM; in data set [2] it was 119 nM; in data set [3], 149 nM; in data set [4], 133 nM.

Turning to `O=S(=O)(c1ccc(-c2cnc(C3CC3)o2)cc1)N1CCSc2ccccc21`, the IC50 in data set [1] was determined as 39 nM; in data set [2] it was 49 nM; in data set [3] it was 48 nM; in [4], 45 nM.

`CC[C@]1(O)C[C@H]2CN(CCc3c([nH]c4ccccc34)[C@@](C(=O)OC)(c3cc4c(cc3OC)N(C=O)[C@H]3[C@@](O)(C(=O)OC)[C@H](OC(C)=O)[C@]5(CC)C=CCN6CC[C@]43[C@@H]65)C2)C1` [VINCRISTINE]: the IC50 in data set [5] was 36 nM; in [6], 29 nM; in data set [7] it was 4 nM; in data set [8] it was 926 nM; in data set [9], 871 nM; in [10], 308 nM. For the same molecule, the inhibition result in the data set with A549 [18] was “Active”.

For `O=S(=O)(c1ccc(-c2cnc(C3CC3)o2)cc1)N1CCCOc2ccc(Cl)cc21`, the IC50 came out at 19 nM in data set [1], 18 nM in data set [2], 28 nM in data set [3] and 39 nM in data set [4].

Consider `O=S(=O)(c1ccc(-c2cnc(C3CC3)o2)cc1)N1CCCOc2ccccc21`, for which the IC50 in data set [1] was found to be 36 nM; in [2], 27 nM; in data set [3] it was 40 nM; in data set [4], 40 nM.
